Calls of active or inactive are those of the source.
How the values were obtained:
[1] = tested on: Staphylococcus aureus; experiment: Antibacterial activity against Staphylococcus aureus ATCC 29213 assessed as bacterial growth inhibition incubated for 16 to 18 hrs by CLSI based antibiotic susceptibility testing method; format: functional; conditions: time 16-18 hrs
How it was run: (§1)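 Broth microdilution in cation-adjusted Mueller-Hinton broth. Compounds were tested at […], with levofloxacin as reference and medium-only controls. Plates were incubated at 37 °C for 16-18 h. MIC was the lowest concentration with no visible growth; three independent determinations, each in duplicate.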

[2] = tested on: Mycobacterium tuberculosis; experiment: Antimycobacterial activity against Mycobacterium tuberculosis H37Rv ATCC 27294 assessed as bacterial growth inhibition incubated for 7 days by resazurin dye based broth microdilution method; format: functional; conditions: H37Rv ATCC 27294, 168 h, time 7 day
How it was run: (§2)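 Broth microdilution in Middlebrook 7H9 with 10% ADC-Tween-80 (0.2% glycerol, 0.05% Tween-80), inoculum ~10⁶ cfu/mL. Compounds came from 10 mg/mL DMSO stocks and were tested as two-fold serial dilutions at 37 °C, 7 days for M. tuberculosis H37Rv and 72 h for NTM. Growth was read visually with PrestoBlue resazurin dye; MIC was the lowest concentration preventing growth. Triplicate determinations, each in duplicate.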

[3] = tested on: Escherichia coli; experiment: Antibacterial activity against Escherichia coli ATCC 25922 assessed as bacterial growth inhibition incubated for 16 to 18 hrs by CLSI based antibiotic susceptibility testing method; format: functional, organism-based; conditions: time 16-18 hrs; how it was run: as §1
[4] = tested on: Klebsiella pneumoniae; experiment: Antibacterial activity against Klebsiella pneumoniae BAA 1705 assessed as bacterial growth inhibition incubated for 16 to 18 hrs by CLSI based antibiotic susceptibility testing method; format: functional, organism-based; conditions: time 16-18 hrs; how it was run: as §1
[5] = tested on: Acinetobacter baumannii; experiment: Antibacterial activity against Acinetobacter baumannii BAA 1605 assessed as bacterial growth inhibition incubated for 16 to 18 hrs by CLSI based antibiotic susceptibility testing method; format: functional, organism-based; conditions: time 16-18 hrs; how it was run: as §1
[6] = tested on: Pseudomonas aeruginosa; experiment: Antibacterial activity against Pseudomonas aeruginosa ATCC 27853 assessed as bacterial growth inhibition incubated for 16 to 18 hrs by CLSI based antibiotic susceptibility testing method; format: functional, organism-based; conditions: time 16-18 hrs; how it was run: as §1
[7] = tested on: Mycobacteroides abscessus; experiment: Antimycobacterial activity against Mycobacterium abscessus ATCC 19977 assessed as bacterial growth inhibition incubated for 72 hrs by resazurin dye based broth microdilution method; format: functional, organism-based; how it was run: as §2
[8] = tested on: Mycolicibacterium fortuitum; experiment: Antimycobacterial activity against Mycobacterium fortuitum ATCC 6841 assessed as bacterial growth inhibition incubated for 72 hrs by resazurin dye based broth microdilution method; format: functional, organism-based; how it was run: as §2
[9] = tested on: Mycobacteroides chelonae; experiment: Antimycobacterial activity against Mycobacteroides chelonae ATCC 35752 assessed as bacterial growth inhibition incubated for 72 hrs by resazurin dye based broth microdilution method; format: functional, organism-based; how it was run: as §2
[10] = Cytotoxicity against African green monkey Vero cells by MTT assay; format: toxicity, cell-based; conditions: chlorocebus sabaeus
How it was run: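 Vero cells were seeded at ~10³ per well at 37 °C, 5% CO2. After 24 h, compounds were added at 5-100 mg/L for 72 h. […] was added for 4 h, formazan was dissolved in DMSO and read at 540 nm. CC50 was taken as the lowest concentration reducing viability by 50%; doxorubicin was the positive control; triplicate.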

[11] = Selectivity index, ratio of CC50 for African green monkey Vero cells to MIC for Staphylococcus aureus ATCC 29213; format: toxicity, cell-based; conditions: read-out: Selectivity Index
[12] = tested on: Staphylococcus aureus; experiment: Antibacterial activity against methicillin-sensitive Staphylococcus aureus ATCC 29213 clinical isolate assessed as bacterial growth inhibition incubated for 16 to 18 hrs by CLSI based antibiotic susceptibility testing method; format: functional; conditions: time 16-18 hrs; how it was run: as §1
[13] = tested on: Staphylococcus aureus; experiment: Antibacterial activity against methicillin/ceftriaxone/meropenem/gentamycin/linezolid-resistant Staphylococcus aureus NRS10100 clinical isolate assessed as bacterial growth inhibition incubated for 16 to 18 hrs by CLSI based antibiotic susceptibility testing method; format: functional; conditions: time 16-18 hrs; how it was run: as §1
[14] = tested on: Staphylococcus aureus; experiment: Antibacterial activity against methicillin/ceftriaxone/meropenem/gentamycin/linezolid-resistant Staphylococcus aureus NRS10119 clinical isolate assessed as bacterial growth inhibition incubated for 16 to 18 hrs by CLSI based antibiotic susceptibility testing method; format: functional; conditions: time 16-18 hrs; how it was run: as §1
[15] = tested on: Staphylococcus aureus; experiment: Antibacterial activity against methicillin/ceftriaxone/meropenem-resistant Staphylococcus aureus NRS10129 clinical isolate assessed as bacterial growth inhibition incubated for 16 to 18 hrs by CLSI based antibiotic susceptibility testing method; format: functional; conditions: time 16-18 hrs; how it was run: as §1
[16] = tested on: Staphylococcus aureus; experiment: Antibacterial activity against methicillin/ceftriaxone/meropenem-resistant Staphylococcus aureus NRS10186 clinical isolate assessed as bacterial growth inhibition incubated for 16 to 18 hrs by CLSI based antibiotic susceptibility testing method; format: functional; conditions: time 16-18 hrs; how it was run: as §1
[17] = tested on: Staphylococcus aureus; experiment: Antibacterial activity against methicillin/ceftriaxone/meropenem-resistant Staphylococcus aureus NRS10191 clinical isolate assessed as bacterial growth inhibition incubated for 16 to 18 hrs by CLSI based antibiotic susceptibility testing method; format: functional; conditions: time 16-18 hrs; how it was run: as §1
[18] = tested on: Staphylococcus aureus; experiment: Antibacterial activity against methicillin/ceftriaxone/meropenem-resistant Staphylococcus aureus NRS10192 clinical isolate assessed as bacterial growth inhibition incubated for 16 to 18 hrs by CLSI based antibiotic susceptibility testing method; format: functional; conditions: time 16-18 hrs; how it was run: as §1
[19] = tested on: Staphylococcus aureus; experiment: Antibacterial activity against methicillin/ceftriaxone/meropenem-resistant Staphylococcus aureus NRS10193 clinical isolate assessed as bacterial growth inhibition incubated for 16 to 18 hrs by CLSI based antibiotic susceptibility testing method; format: functional; conditions: time 16-18 hrs; how it was run: as §1
[20] = tested on: Staphylococcus aureus; experiment: Antibacterial activity against methicillin/ceftriaxone-resistant Staphylococcus aureus NRS10194 clinical isolate assessed as bacterial growth inhibition incubated for 16 to 18 hrs by CLSI based antibiotic susceptibility testing method; format: functional; conditions: time 16-18 hrs; how it was run: as §1
[21] = tested on: Staphylococcus aureus; experiment: Antibacterial activity against methicillin/ceftriaxone/meropenem-resistant Staphylococcus aureus NRS10198 clinical isolate assessed as bacterial growth inhibition incubated for 16 to 18 hrs by CLSI based antibiotic susceptibility testing method; format: functional; conditions: time 16-18 hrs; how it was run: as §1
[22] = tested on: Staphylococcus aureus; experiment: Antibacterial activity against methicillin/ceftriaxone/meropenem/gentamycin/vancomycin/teicoplanin-resistant Staphylococcus aureus VRS1 clinical isolate assessed as bacterial growth inhibition incubated for 16 to 18 hrs by CLSI based antibiotic susceptibility testing method; format: functional; conditions: time 16-18 hrs; how it was run: as §1
[23] = tested on: Staphylococcus aureus; experiment: Antibacterial activity against methicillin/ceftriaxone/meropenem/vancomycin/teicoplanin-resistant Staphylococcus aureus VRS4 clinical isolate assessed as bacterial growth inhibition incubated for 16 to 18 hrs by CLSI based antibiotic susceptibility testing method; format: functional; conditions: time 16-18 hrs; how it was run: as §1
[24] = tested on: Staphylococcus aureus; experiment: Antibacterial activity against methicillin/ceftriaxone/meropenem/vancomycin/teicoplanin-resistant Staphylococcus aureus VRS12 clinical isolate assessed as bacterial growth inhibition incubated for 16 to 18 hrs by CLSI based antibiotic susceptibility testing method; format: functional; conditions: time 16-18 hrs; how it was run: as §1

O=C(CN1C(=O)c2cccc3cccc(c23)C1=O)N1CCC(NC(=S)Nc2ccccc2)CC1
inactive: growth inhibition (GI) [3] | growth inhibition (GI) [4] | growth inhibition (GI) [5] | growth inhibition (GI) [6] | growth inhibition (GI) [7] | growth inhibition (GI) [8] | growth inhibition (GI) [9]
> 200: selectivity ratio [11]
> 64 µg/mL: MIC [2]
0.5 µg/mL: MIC [1] | MIC [22] | MIC [24]
> 100 µg/mL: CC50 [10]
1 µg/mL: MIC [12] | MIC [13] | MIC [15] | MIC [20]
0.25 µg/mL: MIC [14] | MIC [16] | MIC [17] | MIC [18] | MIC [19] | MIC [21] | MIC [23]

O=C(CCN1C(=O)c2cccc3cccc(c23)C1=O)N1CCN(C(=S)NC2CCCCC2)CC1
4 µg/mL: MIC [13] | MIC [19]
inactive: growth inhibition (GI) [3] | growth inhibition (GI) [4] | growth inhibition (GI) [5] | growth inhibition (GI) [6] | growth inhibition (GI) [7] | growth inhibition (GI) [8] | growth inhibition (GI) [9]
1 µg/mL: MIC [1] | MIC [16] | MIC [18] | MIC [21] | MIC [23]
> 50: selectivity ratio [11]
> 50 µg/mL: CC50 [10]
2 µg/mL: MIC [12] | MIC [14] | MIC [15] | MIC [17] | MIC [20] | MIC [22] | MIC [24]
> 64 µg/mL: MIC [2]

O=C(CN1C(=O)c2cccc3cccc(c23)C1=O)NC1CCN(C(=S)Nc2ccccc2)CC1
> 64 µg/mL: MIC [2]
1 µg/mL: MIC [18]
4 µg/mL: MIC [1] | MIC [12] | MIC [13] | MIC [15] | MIC [20] | MIC [24]
inactive: growth inhibition (GI) [3] | growth inhibition (GI) [4] | growth inhibition (GI) [5] | growth inhibition (GI) [6] | growth inhibition (GI) [7] | growth inhibition (GI) [8] | growth inhibition (GI) [9]
2 µg/mL: MIC [14] | MIC [16] | MIC [17] | MIC [19] | MIC [21] | MIC [22] | MIC [23]
> 50: selectivity ratio [11]
> 200 µg/mL: CC50 [10]

O=C(CN1C(=O)c2cccc3cccc(c23)C1=O)NC1CCN(C(=S)NC2CCCCC2)CC1
> 64 µg/mL: MIC [2]
> 40: selectivity ratio [11]
0.125 µg/mL: MIC [14] | MIC [16] | MIC [17] | MIC [19]
0.25 µg/mL: MIC [1] | MIC [12] | MIC [13] | MIC [18] | MIC [20] | MIC [21] | MIC [23] | MIC [24]
> 10 µg/mL: CC50 [10]
0.5 µg/mL: MIC [15] | MIC [22]
inactive: growth inhibition (GI) [3] | growth inhibition (GI) [4] | growth inhibition (GI) [5] | growth inhibition (GI) [6] | growth inhibition (GI) [7] | growth inhibition (GI) [8] | growth inhibition (GI) [9]

O=C(CN1C(=O)c2cccc3cccc(c23)C1=O)NC1CCN(C(=S)NC2CCCCCC2)CC1
> 64 µg/mL: MIC [2]
> 100 µg/mL: CC50 [10]
> 200: selectivity ratio [11]
1 µg/mL: MIC [12] | MIC [15] | MIC [18] | MIC [20] | MIC [21] | MIC [22] | MIC [23] | MIC [24]
0.5 µg/mL: MIC [1] | MIC [13] | MIC [14] | MIC [16] | MIC [17] | MIC [19]
inactive: growth inhibition (GI) [3] | growth inhibition (GI) [4] | growth inhibition (GI) [5] | growth inhibition (GI) [6] | growth inhibition (GI) [7] | growth inhibition (GI) [8] | growth inhibition (GI) [9]
